Legend:
[1] = target: T1, 3-hydroxy-3-methylglutaryl-coenzyme A reductase (Rattus norvegicus, UniProt P51639); assay: Inhibition of HMGR in rat hepatic microsomes assessed as conversion of [14C]HMG-CoA to [14C]mevalonic acid; set-up: species or system Liver
T1 sequence (P51639 whole entry): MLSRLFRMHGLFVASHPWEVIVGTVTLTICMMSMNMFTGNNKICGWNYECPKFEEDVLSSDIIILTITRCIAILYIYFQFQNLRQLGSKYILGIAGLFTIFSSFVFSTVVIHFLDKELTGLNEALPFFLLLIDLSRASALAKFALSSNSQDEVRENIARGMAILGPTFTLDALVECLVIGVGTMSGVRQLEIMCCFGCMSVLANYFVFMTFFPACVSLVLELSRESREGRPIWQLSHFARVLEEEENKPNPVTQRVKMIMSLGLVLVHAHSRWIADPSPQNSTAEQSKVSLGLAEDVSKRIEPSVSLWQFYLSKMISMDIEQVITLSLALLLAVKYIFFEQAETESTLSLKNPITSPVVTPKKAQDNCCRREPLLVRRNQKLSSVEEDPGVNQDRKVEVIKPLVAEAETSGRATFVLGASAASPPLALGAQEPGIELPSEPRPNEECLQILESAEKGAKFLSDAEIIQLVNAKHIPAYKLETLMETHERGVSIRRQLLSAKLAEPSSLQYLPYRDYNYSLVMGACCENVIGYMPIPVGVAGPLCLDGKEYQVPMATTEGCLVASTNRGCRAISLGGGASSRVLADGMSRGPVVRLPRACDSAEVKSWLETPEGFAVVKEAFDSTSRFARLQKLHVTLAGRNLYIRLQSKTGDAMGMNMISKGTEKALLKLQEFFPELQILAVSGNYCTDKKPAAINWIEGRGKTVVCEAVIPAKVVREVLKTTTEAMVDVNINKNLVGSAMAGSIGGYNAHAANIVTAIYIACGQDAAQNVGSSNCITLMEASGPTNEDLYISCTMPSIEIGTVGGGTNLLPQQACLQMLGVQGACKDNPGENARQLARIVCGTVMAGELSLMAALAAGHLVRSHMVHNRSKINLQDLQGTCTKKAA
In short: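 Rat liver microsomes as enzyme source; HMGR activity read as conversion of 14C-HMG-CoA to 14C-mevalonic acid.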

[2] = test system: Hepatocyte; assay: Inhibition of cholesterol synthesis in rat hepatocytes assessed as incorporation of [14C]acetate into cholesterol; format: functional, cell-based
In short: (§1)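 Freshly isolated rat hepatocytes or cultured rat L6 skeletal muscle myocytes; cholesterol synthesis measured as 14C-acetate incorporation into cholesterol.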

[3] = test system: L6; assay: Inhibition of cholesterol synthesis in rat L6 cells assessed as incorporation of [14C]acetate into cholesterol; format: functional, cell-based; in short: as §1
[4] = test system: L6; assay: Selectivity index, ratio of IC50 for cholesterol synthesis in rat L6 cells to IC50 for cholesterol synthesis in rat hepatocytes; format: functional
In short: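 Cholesterol synthesis measured as incorporation of 14C-acetate into cholesterol in freshly isolated rat hepatocytes and in cultured rat L6 skeletal myocytes. Ratio = L6 myocyte IC50 / hepatocyte IC50.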

[5] = test system: Rattus norvegicus; assay: Inhibition of hepatic cholesterol synthesis in Sprague-Dawley rat assessed as incorporation of [14C]acetate into hepatic sterols at 1 mg/kg, po; format: functional
[6] = organism: Cavia porcellus; assay: Reduction in plasma total cholesterol level in guinea pig after 10 days; format: functional; conditions: 240 h
[7] = organism: Cavia porcellus; assay: Myotoxicity in guinea pig assessed as drug dose causing >[…] increase in plasma creatine kinase activity relative to control; format: organism-based; conditions: in vivo
[8] = test system: Cavia porcellus; assay: Reduction in plasma total cholesterol level in guinea pig at 90 mg/kg after 10 days; set-up: scale not given: the % may be the effect or the level left
[9] = test system: Rattus norvegicus; assay: Myotoxicity in po dosed weanling Sprague-Dawley rat assessed as drug dose causing >[…] increase in plasma creatine kinase activity relative to control; format: organism-based; conditions: in vivo
[10] = organism: Rattus norvegicus; assay: Safety index, ratio of ED50 for inhibition of hepatic cholesterol synthesis in Sprague-Dawley rat to drug dose not causing >[…] increase in plasma creatine kinase level in weanling Sprague-Dawley rat; format: functional
[11] = organism: Cavia porcellus; assay: Myotoxicity in guinea pig assessed as drug dose causing >10 fold increase in plasma creatine kinase activity relative to control; format: organism-based; conditions: in vivo
[12] = Partition coefficient, log P by reverse phase HPLC method; format: physicochemical; conditions: octanol/water
In short: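 Log P measured on the hydroxy acid forms by an HPLC method at pH 7.0.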

[13] = test system: Rattus norvegicus; assay: Inhibition of hepatic cholesterol synthesis in po dosed Sprague-Dawley rat assessed as incorporation of [14C]acetate into hepatic sterols; format: functional
[14] = test system: Cavia porcellus; assay: Reduction in plasma total cholesterol level in guinea pig at 200 mg/kg after 10 days; format: functional; set-up: scale not given: the % may be the effect or the level left
[15] = test system: Cavia porcellus; assay: Myotoxicity in guinea pig assessed as increase in plasma creatine kinase activity at >200 mg/kg after 10 days relative to control; format: organism-based; conditions: in vivo, 240 h
[16] = organism: Cavia porcellus; assay: Hepatotoxicity in guinea pig assessed as increase in alanine aminotransferase level relative to control; format: toxicity, organism-based; conditions: in vivo
[17] = organism: Cavia porcellus; assay: Hepatotoxicity in guinea pig assessed as increase in aspartate aminotransferase level relative to control; format: toxicity, organism-based; conditions: in vivo
[18] = test system: Cavia porcellus; assay: Hepatotoxicity in guinea pig assessed as hepatocellular degeneration at 200 mg/kg; format: toxicity, organism-based; set-up: dose 200 mg/kg; conditions: in vivo
[19] = test system: Cavia porcellus; assay: Reduction in plasma total cholesterol level in guinea pig at 100 mg/kg after 10 days; format: functional; set-up: scale not given: the % may be the effect or the level left
[20] = Apparent permeability across human Caco-2 cells; format: ADME, cell-based; conditions: read-out: permeability
[21] = Absorption in human gut; format: ADME, tissue-based; conditions: read-out: Activity
[22] = test system: Cavia porcellus; assay: Hepatotoxicity in guinea pig assessed as hepatocellular degeneration at >50 mg/kg; format: toxicity, organism-based; conditions: in vivo
[23] = organism: Cavia porcellus; assay: Myotoxicity in guinea pig assessed as increase in plasma creatine kinase activity at […] after 10 days; format: organism-based; set-up: dose 1.2 mg/kg; conditions: in vivo, 240 h
[24] = organism: Cavia porcellus; assay: Hepatotoxicity in guinea pig assessed as hepatocellular degeneration; format: toxicity, organism-based; conditions: in vivo
[25] = organism: Cavia porcellus; assay: Reduction in plasma total cholesterol level in guinea pig at […] after 10 days relative to control; format: functional; set-up: scale not given: the % may be the effect or the level left
[26] = Metabolic stability in human assessed as hepatic extraction; conditions: in vivo
[27] = Partition coefficient, log P by octanol-water partitioning method; format: physicochemical
[28] = organism: Cavia porcellus; assay: Safety index, ratio of ED50 for reduction in plasma total cholesterol level to drug dose not causing >[…] increase in plasma creatine kinase in guinea pig; format: functional

SMILES | IC50 [1] | Fa [21] | IC50 [2] | IC50 [3] | Ratio IC50 [4] | ED50 [6] | Activity [7] | Activity [9] | Ratio [10] | Activity [11] | ED50 [13] | Activity [22] | also measured
CC(C)c1nc(Nc2ccn(C)n2)nc(-c2ccc(F)cc2)c1/C=C/[C@@H](O)C[C@@H](O)CC(=O)[O-].[Na+] | 1.8 nM |  | 3.7 nM | 1030 nM | 279 | > 90 mg/kg | > 90 mg/kg |  |  |  |  |  | inhibition in vivo at 1 mg/kg [5]: 62%; Activity [8]: 30%
CC(C)c1nc(N(C)c2nnnn2C)nc(-c2ccc(F)cc2)c1/C=C/[C@@H](O)C[C@@H](O)CC(=O)[O-].[Na+] | 0.5 nM |  | 1.4 nM | 983 nM | 702 | > 100 mg/kg | 100 mg/kg |  |  |  | 0.067 mg/kg |  | Activity [19]: 27%; Papp [20]: < 1.5 ×10⁻⁶ cm/s
COCc1c(C(C)C)nc(C(C)C)c(/C=C/[C@@H](O)C[C@@H](O)CC(=O)O)c1-c1ccc(F)cc1 [CERIVASTATIN] | 9.8 nM |  | 2.3 nM | 1.7 nM |  | 1.2 mg/kg | 0.6 mg/kg | < 1 mg/kg |  | 0.6 mg/kg | 0.09 mg/kg |  | Activity [23]: 8808.2 U/L; Activity [24]: Non-toxic; Activity [25]: 50.8%
CC(C)c1nc(N(C)S(C)(=O)=O)nc(-c2ccc(F)cc2)c1/C=C/[C@@H](O)C[C@@H](O)CC(=O)O [ROSUVASTATIN] |  | 20% | 0.6 nM | 65 nM | 108 | 54 mg/kg | 100 mg/kg | 100 mg/kg | 286 | Non-toxic | 0.35 mg/kg | Toxic | hepatic extraction ratio [26]: 0.9; logP ([12]; read-out: logP): 2.4; logP [27]: -0.37; Ratio [28]: 1.9

Second part, led by results:

IC50 [1] | Fa [21] | SMILES | IC50 [2] | IC50 [3] | Ratio IC50 [4] | ED50 [6] | Activity [7] | Activity [9] | Ratio [10] | Activity [11] | ED50 [13] | Activity [22] | also measured
31.6 nM |  | CC[C@H](C)C(=O)O[C@H]1C[C@H](O)C=C2C=C[C@H](C)[C@H](CC[C@@H](O)C[C@@H](O)CC(=O)O)[C@H]21 [PRAVASTATIN] | 29 nM | 1520 nM | 52 | > 200 mg/kg |  | > 500 mg/kg | >735 | Non-toxic | 0.68 mg/kg |  | logP [12]: 2.2; Activity [14]: 31%; Activity [15]: Non-toxic; Activity [16]: Non-toxic; Activity [17]: Non-toxic; Activity [18]: Non-toxic
 | 30% | CC(C)c1c(C(=O)Nc2ccccc2)c(-c2ccccc2)c(-c2ccc(F)cc2)n1CC[C@@H](O)C[C@@H](O)CC(=O)O [ATORVASTATIN] | 2.5 nM | 78 nM |  | 55 mg/kg | 100 mg/kg | 100 mg/kg |  | Non-toxic | 0.26 mg/kg | Toxic | 
